# Assay results reported in ChEMBL document CHEMBL3813658, “Texas Native Plants Yield Compounds with Cytotoxic Activities against Prostate Cancer Cells” (J Nat Prod, 2016).
# The source made the active and inactive calls. No cut-off for these calls is given here.
# Key:
# [1] = Antiproliferative activity against human DU145 cells after 48 hrs by sulforhodamine B assay; type: functional, cell-based; conditions: DU-145, 48 h
# How it was run: (§1)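 Sulforhodamine B assay. DU 145 cells in IMEM/10% FBS and PC-3 cells in RPMI-1640/10% FBS, both kept at 37 °C with 5% CO2, seeded at predetermined densities and left to adhere overnight. Cells exposed 48 h to a concentration range or DMSO vehicle, then TCA-fixed and SRB-stained. Bound dye dissolved in Tris and read at 560 nm.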
# [2] = Antiproliferative activity against human PC3 cells after 48 hrs by sulforhodamine B assay; type: functional, cell-based; conditions: PC-3, 48 h
# DU-145 [3] = assay: Ratio of IC50 for human PC3 cells to IC50 for human DU145 cells; type: functional
# [4] = Cytotoxicity against human DU145 cells assessed as reduction in cell density at 61.3 uM after 48 hrs by sulforhodamine B assay relative to control; type: functional; conditions: DU-145, 48 h; how it was run: as §1
# [5] = Cell cycle arrest in human DU145 cells assessed as accumulation at G0/G1 phase at 5 times antiproliferative IC50 after 16 to 23 hrs by propidium iodide staining based flow cytometry (reference value: 50.4 +/- […]%); type: functional; conditions: DU-145
# [6] = Cytotoxicity against human PC3 cells assessed as reduction in cell density at 61.7 uM after 48 hrs by sulforhodamine B assay relative to control; type: functional; conditions: PC-3, 48 h; how it was run: as §1
# [7] = Cytotoxicity against human DU145 cells assessed as reduction in cell density at 61.7 uM after 48 hrs by sulforhodamine B assay relative to control; type: functional; conditions: DU-145, 48 h; how it was run: as §1
# [8] = (§2) Inhibition of colony formation in human DU145 cells at antiproliferative IC90 incubated for 4 hrs followed by compound washout measured after 7 to 9 days by crystal violet staining based clonogenic assay relative to control; type: functional, DU-145
# How it was run: (§3)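 DU 145 cells plated at 150 per 60 mm plate and left to adhere about 24 h. Cells treated 4 h at the IC90 concentration, washed with fresh medium, then grown 7−9 days drug-free. Colonies stained with 0.5% crystal violet in 20% methanol, counted by imaging, and compared with vehicle-treated controls.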
# [9] = Cell cycle arrest in human DU145 cells assessed as accumulation at S phase at 5 times antiproliferative IC50 after 16 to 23 hrs by propidium iodide staining based flow cytometry (reference value: 27.8 +/- 1%); type: functional; conditions: DU-145
# How it was run: (§4)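 Cells harvested on ice, stained with Krishan's reagent (propidium iodide), and DNA content read by flow cytometry. Phase percentages derived from DNA histograms. n = 2–3 per compound, n = 5 for vehicle; error bars are SEM.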
# [10] = Cell cycle arrest in human DU145 cells assessed as accumulation at G2/M phase at 5 times antiproliferative IC50 after 16 to 23 hrs by propidium iodide staining based flow cytometry (reference value: 21.8 +/- 1.5%); type: functional; conditions: DU-145; how it was run: as §4
# DU-145 [11] = assay: Disruption of mitotic spindle in human DU145 cells assessed as elongated and curved morphology at 2 times antiproliferative IC50 after 16 to 18 hrs by DAPI staining based immunofluorescence microscopy; type: functional, cell-based
# How it was run: (§5)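 Cells fixed in ice-cold methanol, then stained with anti-β-tubulin and FITC secondary antibody; DNA stained with DAPI. Spindle morphology, metaphase DNA alignment and interphase microtubules assessed by fluorescence microscopy.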
# DU-145 [12] = assay: Disruption of mitotic spindle in human DU145 cells assessed as incorrect alignment of DNA at metaphase at 2 times antiproliferative IC50 after 16 to 18 hrs by DAPI staining based immunofluorescence microscopy; type: functional, cell-based; how it was run: as §5
# Tubulin (Sus scrofa) [13] = target: T1, Tubulin (Sus scrofa) (UniProt P02554+P02550); assay: Induction of porcine brain tubulin polymerization at 2 uM incubated for 1 hr by turbidimetric assay
# T1 sequence (P02550 whole entry, looked up): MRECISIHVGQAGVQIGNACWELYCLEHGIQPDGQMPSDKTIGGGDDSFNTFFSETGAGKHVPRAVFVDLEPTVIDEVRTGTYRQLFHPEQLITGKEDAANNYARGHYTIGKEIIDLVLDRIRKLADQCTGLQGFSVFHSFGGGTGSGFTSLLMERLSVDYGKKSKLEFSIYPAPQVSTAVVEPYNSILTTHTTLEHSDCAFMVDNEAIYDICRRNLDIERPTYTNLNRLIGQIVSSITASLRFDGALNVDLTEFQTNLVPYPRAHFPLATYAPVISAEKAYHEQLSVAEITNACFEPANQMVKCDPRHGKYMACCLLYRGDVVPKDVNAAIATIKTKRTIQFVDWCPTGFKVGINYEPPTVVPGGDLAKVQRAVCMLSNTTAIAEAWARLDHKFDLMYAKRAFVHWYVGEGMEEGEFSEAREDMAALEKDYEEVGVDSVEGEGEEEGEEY
# T1 sequence (P02554 whole entry, looked up): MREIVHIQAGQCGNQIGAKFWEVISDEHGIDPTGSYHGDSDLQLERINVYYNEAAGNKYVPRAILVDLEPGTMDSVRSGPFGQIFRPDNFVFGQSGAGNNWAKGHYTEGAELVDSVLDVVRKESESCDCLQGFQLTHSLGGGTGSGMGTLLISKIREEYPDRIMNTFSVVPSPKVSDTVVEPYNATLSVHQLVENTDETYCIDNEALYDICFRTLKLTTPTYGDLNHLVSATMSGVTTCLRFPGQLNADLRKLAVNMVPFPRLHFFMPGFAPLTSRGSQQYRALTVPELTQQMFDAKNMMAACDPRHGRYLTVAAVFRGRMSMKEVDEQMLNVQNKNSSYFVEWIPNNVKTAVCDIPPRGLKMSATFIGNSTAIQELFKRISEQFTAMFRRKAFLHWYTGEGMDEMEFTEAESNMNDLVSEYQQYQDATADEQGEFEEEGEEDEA
# How it was run: (§6)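 Purified porcine brain tubulin (2 mg/mL) in GPEM buffer with 1 mM GTP, polymerized for 1 h at 37 °C with 1% DMSO vehicle or compound at 2 or 20 μM. Turbidity followed as absorbance at 340 nm; initial rate and total polymer assessed.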
# Tubulin (Sus scrofa) [14] = target: T1, Tubulin (Sus scrofa); assay: Induction of porcine brain tubulin polymerization at 20 uM incubated for 1 hr by turbidimetric assay; how it was run: as §6
# Tubulin (Sus scrofa) [15] = target: T1, Tubulin (Sus scrofa); assay: Effect on total porcine brain tubulin polymer level at 20 uM incubated for 1 hr by turbidimetric assay; how it was run: as §6
# [16] = Cytotoxicity against human PC3 cells assessed as reduction in cell density after 48 hrs by sulforhodamine B assay relative to control; type: functional, PC-3; how it was run: as §1
# [17] = Cytotoxicity against human DU145 cells assessed as reduction in cell density after 48 hrs by sulforhodamine B assay relative to control; type: functional, DU-145; how it was run: as §1
# DU-145 [18] = assay: Disruption of mitotic spindle in human DU145 cells assessed as elongated and curved morphology at 5 times antiproliferative IC50 after 16 to 18 hrs by DAPI staining based immunofluorescence microscopy; type: functional, cell-based; how it was run: as §5
# DU-145 [19] = assay: Disruption of mitotic spindle in human DU145 cells assessed as incorrect alignment of DNA at metaphase at 5 times antiproliferative IC50 after 16 to 18 hrs by DAPI staining based immunofluorescence microscopy; type: functional, cell-based; how it was run: as §5
# [20] = target: T2, Mitogen-activated protein kinase; ERK1/ERK2 (Homo sapiens) (UniProt P27361+P28482); assay: Activation of ERK1/2 in human DU145 cells assessed as increase in phosphorylation at Thr202/Tyr204 residue at antiproliferative IC90 after 4 hrs by fluorescence based intracellular signaling array method; type: cell-based; conditions: DU-145
# T2 sequence (P27361 whole entry, looked up): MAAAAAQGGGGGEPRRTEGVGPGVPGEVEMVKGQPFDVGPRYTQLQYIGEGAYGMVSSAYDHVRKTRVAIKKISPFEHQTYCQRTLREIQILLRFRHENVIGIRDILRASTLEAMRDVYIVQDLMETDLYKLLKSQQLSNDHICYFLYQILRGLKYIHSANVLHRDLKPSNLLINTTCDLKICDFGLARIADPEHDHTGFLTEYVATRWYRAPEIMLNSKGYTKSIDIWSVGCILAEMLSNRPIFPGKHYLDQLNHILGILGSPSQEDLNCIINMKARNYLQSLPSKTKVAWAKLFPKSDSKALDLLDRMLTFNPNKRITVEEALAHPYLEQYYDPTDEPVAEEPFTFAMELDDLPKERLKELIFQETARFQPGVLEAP
# T2 sequence (P28482 whole entry, looked up): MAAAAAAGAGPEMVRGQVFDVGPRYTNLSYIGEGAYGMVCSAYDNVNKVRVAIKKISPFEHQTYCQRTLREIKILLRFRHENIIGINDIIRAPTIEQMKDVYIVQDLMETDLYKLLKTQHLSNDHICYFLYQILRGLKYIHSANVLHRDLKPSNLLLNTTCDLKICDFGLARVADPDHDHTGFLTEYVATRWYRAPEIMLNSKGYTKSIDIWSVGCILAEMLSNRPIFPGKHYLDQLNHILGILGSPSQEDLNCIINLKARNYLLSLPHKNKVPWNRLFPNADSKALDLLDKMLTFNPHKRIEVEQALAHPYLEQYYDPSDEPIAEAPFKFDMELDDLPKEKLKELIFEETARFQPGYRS
# How it was run: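 PathScan intracellular signaling array with fluorescent read-out. DU 145 cells treated for 4 h; lysates made with cell extraction buffer plus protease inhibitors, as for Western blots. Phospho-Erk1/2 at Thr202/Tyr204 scored.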
# [21] = target: T2, Mitogen-activated protein kinase; ERK1/ERK2 (Homo sapiens); assay: Increase in ERK1/2 phosphorylation in human DU145 cells at antiproliferative IC90 up to 2 hrs by Western blot analysis; type: cell-based; conditions: DU-145
# How it was run: (§7)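 Equal protein run on SDS-PAGE and blotted to membrane. Probed with phospho-p44/42 and total p44/42 antibodies (1:1000) and HRP secondaries (1:5000), then quantified by densitometry.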
# [22] = target: T2, Mitogen-activated protein kinase; ERK1/ERK2 (Homo sapiens); assay: Increase in ERK1/2 phosphorylation in human DU145 cells at antiproliferative IC90 after 2 to 18 hrs by Western blot analysis; type: cell-based; conditions: DU-145; how it was run: as §7
# [23] = Cytotoxicity against human PC3 cells assessed as reduction in cell density at 12.5 uM after 48 hrs by sulforhodamine B assay relative to control; type: functional; conditions: PC-3, 48 h; how it was run: as §1
# [24] = Cytotoxicity against human DU145 cells assessed as reduction in cell density at 12.5 uM after 48 hrs by sulforhodamine B assay relative to control; type: functional; conditions: DU-145, 48 h; how it was run: as §1
# DU-145 [25] = assay: as §2; type: functional; how it was run: as §3
# DU-145 [26] = assay: Effect on interphase microtubule in human DU145 cells at 5 times antiproliferative IC50 after 16 to 18 hrs by DAPI staining based immunofluorescence microscopy; type: functional, cell-based; how it was run: as §5
SMILES,IC50 [1],IC50 [2],Ratio IC50 (DU-145 [3]),Activity [5],inhibition (INH) [8],Activity [9],Activity [10],Activity (Tubulin (Sus scrofa) [13]),Activity (Tubulin (Sus scrofa) [14]),inhibition (INH) [16],inhibition (INH) [17],Activity (DU-145 [18]),Activity (DU-145 [19]),Activity [20],Activity [22],also measured
CC(=O)O[C@H]1C(=O)[C@@]2(C)[C@H]([C@H](OC(=O)c3ccccc3)[C@]3(O)C[C@H](OC(=O)[C@H](O)[C@@H](NC(=O)c4ccccc4)c4ccccc4)C(C)=C1C3(C)C)[C@]1(OC(C)=O)CO[C@@H]1C[C@@H]2O [PACLITAXEL],0.0038 µM,,,,,,,,,,,,,,,
CC(C)(O)C(O)Cc1c(O)ccc(C(=O)/C=C/c2ccccc2)c1O (stereo not drawn),25.5 µM,35 µM,1.4,,,,,,,,,,,,,inhibition at 61.3 µM [4]: 46%
C=C(C)C(O)Cc1c(O)ccc(C(=O)/C=C/c2ccccc2)c1O (stereo not drawn),7 µM,11 µM,1.6,37.8%,44%,28.8%,33.4%,inactive,Active,,,,,,,inhibition at 61.7 µM [6]: 84%; inhibition at 61.7 µM [7]: 84%; Activity (DU-145 [11]): Active; Activity (DU-145 [12]): Active; Activity (Tubulin (Sus scrofa) [15]): inactive
C=C(C)C(=O)O[C@H]1C/C(C=O)=C\CC/C(C)=C/[C@H]2OC(=O)C(=C)[C@H]12,1.8 µM,3 µM,1.7,46.4%,98%,27.2%,26.4%,inactive,inactive,20%,20%,Active,Active,Active,inactive,Activity [21]: Active
CC(C)[C@@H]1CC[C@@]2(C)CCC[C@@](C)(O)[C@@H]2[C@@H]1OC(=O)/C=C/c1ccc(O)cc1,5.2 µM,4 µM,0.77,51.5%,,24.9%,23.5%,,,,,inactive,,Active,inactive,inhibition at 12.5 µM [23]: 84%; inhibition at 12.5 µM [24]: 84%; inhibition (DU-145 [25]): inactive; Activity (DU-145 [26]): inactive
C=C(C)C(=O)OC/C1=C\CC[C@]2(C)O[C@H]2[C@@H](O)[C@@H]2C(=C)C(=O)O[C@H]2C1,3.7 µM,12 µM,3.2,32.8%,23%,32.7%,34.5%,inactive,inactive,30%,20%,Active,Active,Active,,Activity [21]: Active
C=C1C(=O)O[C@H]2C/C(COC(=O)C(C)C)=C/CC[C@]3(C)O[C@H]3[C@@H](O)[C@H]12,1.7 µM,4.7 µM,2.8,34.4%,42%,31.2%,34.5%,inactive,inactive,30%,20%,Active,Active,Active,Active,
